Source: PubChem BioAssay
Shown are actives, neighbours in structure and some others; about 2.2% of the full set was active somewhere.
Hck Nef HTS – inhibitors of human Hck kinase activated by Nef; P08631; Recombinant Hck-YEEI plus Nef, Z-Lyte FRET kinase assay; inhibition, % at 20 µM; 0.68% of 220,000 active; AID 463187;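 active = Hck-Nef kinase inhibition above about 50%, limit read from the data; inactive = inhibition below that limit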
Target sequence (P08631 whole entry, looked up): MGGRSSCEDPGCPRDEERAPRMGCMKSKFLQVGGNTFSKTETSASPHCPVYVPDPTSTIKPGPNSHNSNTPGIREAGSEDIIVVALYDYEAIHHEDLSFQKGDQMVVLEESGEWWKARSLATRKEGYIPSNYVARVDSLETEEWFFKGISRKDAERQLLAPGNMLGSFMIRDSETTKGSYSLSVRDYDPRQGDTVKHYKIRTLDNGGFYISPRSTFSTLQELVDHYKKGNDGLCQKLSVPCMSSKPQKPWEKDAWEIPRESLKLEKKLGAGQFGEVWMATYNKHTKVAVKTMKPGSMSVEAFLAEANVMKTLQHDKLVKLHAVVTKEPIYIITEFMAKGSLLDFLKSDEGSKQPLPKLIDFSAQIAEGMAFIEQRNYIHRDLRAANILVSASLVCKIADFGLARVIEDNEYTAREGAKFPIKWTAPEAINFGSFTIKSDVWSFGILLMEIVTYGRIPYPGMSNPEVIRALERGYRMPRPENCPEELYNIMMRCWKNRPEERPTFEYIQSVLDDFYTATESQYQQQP
PERK inhibitor – human PERK inhibition, primary cell-based screen; Q9NZJ5; CHO PERK-DD fusion, SEAP luminescence translation reporter; inhibition, % at 5.6 µM; 0.17% of 220,000 active; AID 1416;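 active = inhibition above the mean inhibition of all tested compounds plus 3 SD, set separately per screening campaign, cut at about 2.9% in these data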;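 also: PERK kinase domain activated by AP20187 dimerizer at 100 nM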
Runt-SMMHC FRET – Runt domain-CBFb-SMMHC interaction inhibition; inhibition, % at 20 µM; Cerulean-Runt/Venus-CBFb-SMMHC FRET ratio 530/480, 1 h; 0.74% of 220,000 active; Q01196+Q13951;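 active = mean inhibition across duplicate retests at 20 µM reaching about 50%, limit read from the data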;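 also: inhibitors lower the FRET ratio by blocking Runt binding to CBFb-SMMHC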
eIF4E 4G PPI – inhibitors of eIF4E and eIF4G interaction in translation initiation; 0.37% of 220,000 active; TR-FRET eIF4E-eIF4GI(517-606) binding, 2 h; inhibition, % at 21.7 µM;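 active = inhibition above about 30%, limit read from the data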
RanGTP-Impb inh – disruptors of Ran-importin-beta complex formation – biochemical, FRET, CFP-Ran, YFP-importin-beta, homogeneous, primary screen; cell-free CFP-Ran/YFP-importin-beta FRET ratio; inhibition, % (test concentration not listed); 1.1% of 300,000 active; AID 2216;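 active = more than half of the replicate wells show a fall in the fluorescence ratio signal beyond about 16%, limit read from the data, passing the limit was not always enough; inconclusive = exactly half of the replicate wells pass the set limit; inactive = fewer than half of replicates pass the limit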
Runt-CBFb FRET – blocks binding of human RUNX1 Runt domain to CBFb; Cerulean-Runt/Venus-CBFb FRET ratio 530/480, 1 h; Q01196+Q13951; inhibition, % at 20 µM; 0.46% of 220,000 active; AID 1496;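 active = inhibition over about 50% at 20 µM in the single-dose screen, limit read from the data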
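test system = Cerulean-Runt domain fusion protein, energy donor | probe or stimulus = Venus-CBFb binding partner, 100 nM | incubation = two 1 h room-temperature incubations shielded from light | detection = fluorescence energy transfer, 422 nm excitation, 530/480 nm emission | measure = loss of energy transfer signal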
Hck-Nef confirm – confirmation of Hck-Nef kinase inhibitors | shares compounds with Hck Nef HTS | Recombinant Hck-YEEI:Nef, Z-Lyte FRET kinase assay | calls only at 10 µM | 28% of 1,300 active | AID 463188;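 active = average inhibition of at least 50%, with Z-scores no higher than 3 in both the phospho-tyrosine peptide and fluorescence counterscreens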
Numbers stand for hits; i = inactive; ? = inconclusive; nt = not tested or not shown; + = active, no number.

SMILES | Hck Nef HTS | PERK inhibitor | Runt-SMMHC FRET | eIF4E 4G PPI | RanGTP-Impb inh | Runt-CBFb FRET | Hck-Nef confirm
CC(=O)Nc1c(S(=O)(=O)c2ccccc2)c2nc3ccccc3nc2n1Cc1ccccc1 | i | i | 73 | i | 23 | i | nt
CCCC(=O)Nc1ccc(Cl)c(NC(=O)c2cccnc2)c1 | i | i | i | i | i | i | nt
CC(C)(C)OC(=O)NCC(=O)Oc1cc2oc(=O)cc(-c3ccccc3)c2cc1Cl | i | i | 81.1 | i | i | i | nt
CC(=O)c1nn(-c2cccc(Br)c2)cc1C(=O)c1ccc(C)cc1 | i | i | i | i | i | i | nt
N#C/C(=C\c1cn(CC(=O)O)c2ccccc12)C(=O)NCc1ccccc1 | nt | nt | nt | nt | i | nt | nt
COc1ccc(-c2coc3c(C)c4oc(=O)c(CC(=O)O)c(C)c4cc23)cc1 | nt | nt | nt | nt | i | nt | nt
CS(=O)(=O)Nc1ccccc1C(=O)Nc1cc(Cl)cc(Cl)c1 | i | i | i | i | i | i | nt
Cc1cccn2c(=O)c3cc(C(=O)NCc4ccco4)c(=N)n(CCOCCO)c3nc12 | 74.7 | i | nt | i | 154.7 | nt | i
COc1cccc(CN(C)Cc2cc(=O)oc3c(C)c(C)ccc23)c1 | nt | nt | nt | nt | i | nt | nt
O=C(CN(Cc1ccccc1)S(=O)(=O)c1ccc2c(c1)OCCO2)Nc1ccc2c(c1)OCCO2 | i | i | i | i | i | i | nt
Oc1cc2c(cc1C(c1ccc(Cl)c(Cl)c1)N1CCCC1)OCO2 (stereo not drawn) | 70 | i | i | 38 | i | i | i
O=C(CCc1ccccc1)NNC(=O)COc1ccc(Br)cc1 | nt | nt | nt | nt | i | nt | nt
Cc1ccc(OCCCCn2ccnc2)c([N+](=O)[O-])c1 | i | i | i | i | i | i | nt
CC(=O)COc1nc2c(c(-c3ccco3)c1C#N)CCc1ccccc1-2 | 56 | i | i | i | i | i | i
CCCN1CCc2c(sc(NC(=O)c3ccc(S(=O)(=O)N(C)c4ccccc4)cc3)c2C(=O)NC)C1 | nt | nt | nt | nt | i | nt | nt
COc1cc2c(cc1OC)C1(Nc3c-2c(C)nn3-c2ccccc2)C(=O)Nc2ccccc21 (stereo not drawn) | i | i | i | i | nt | i | nt
Clc1ccccc1-c1nnc2sc(-c3cccs3)nn12 | i | i | i | i | i | i | nt
Cc1cc(C)nc(NS(=O)(=O)c2ccc(NC(=O)CCC(=O)O)cc2)n1 | nt | nt | nt | nt | i | nt | nt
CCCS(=O)(=O)c1c(S(=O)(=O)CCC)c2c(C)cccn2c1C(=O)N/N=C/c1cc(O)cc(O)c1 | i | i | i | i | i | i | nt
COc1cccc(-n2c(C)c3c(OC)cccc(=O)c3c2C)c1 | 51 | i | i | i | i | i | i
COc1ccc(NC(=O)c2cc3c(=O)n(C)c4ccccc4c3n2C)cc1Cl | 61.2 | i | i | i | i | i | i
CCCCNC(=O)CS(=O)Cc1nc(-c2cccc(Cl)c2)oc1C (stereo not drawn) | i | i | i | i | i | i | nt
COc1ccc(CC(C(=O)Nc2cc(C)ccc2C)/C(N)=N/O)cc1 (stereo not drawn) | i | i | i | i | i | i | nt
COc1ccc(OC)c(S(=O)(=O)N2CCN(c3c(C)cccc3C)CC2)c1 | i | i | i | 73 | i | i | nt
COC(=O)c1ccccc1NC(=O)c1ccc2c(c1)C(=O)N(Cc1ccco1)C2=O | 58.5 | i | nt | nt | ? | nt | i
SMILES | Hck Nef HTS | PERK inhibitor | Runt-SMMHC FRET | eIF4E 4G PPI | RanGTP-Impb inh | Runt-CBFb FRET | Hck-Nef confirm
CCc1cc(=O)n2c([nH]c3ccccc32)c1C#N | i | i | i | i | i | i | nt
COc1ccc(CCNC(=O)c2cc3c(=O)n4ccccc4nc3n(CCN3CCOCC3)c2=N)cc1 | nt | nt | nt | nt | 25 | nt | nt
Cc1ccc(-n2c(O)c(C=Nc3ccccc3-c3n[nH]c(=S)[nH]c3=O)c3ccccc3c2=O)cc1C | 84.4 | i | i | i | i | i | +
O=c1[nH][nH]cc1C=Nc1ccc(Oc2ccccc2)cc1 | 164 | i | i | i | i | i | +
Cc1ccc(NC(=O)CN2C(=O)S/C(=C/c3ccc(O)c([N+](=O)[O-])c3)C2=O)cc1C | 64 | i | i | 45 | nt | i | +
CC#CCN1c2ccccc2[C@]23C[C@@H](C(=O)OC)N(C(=O)NCCBr)C2=NC(C(=O)OC)=C(C(=O)OC)[C@H]13 | nt | nt | nt | nt | i | nt | nt
Cc1ccc(C(=O)NCCn2c(N)c(C#N)c3nc4ccccc4nc32)cc1 | i | i | 78.7 | i | 58.4 | 97.7 | nt
O=C1N/C(=N\N=C\c2ccc3ncccc3c2)SC1Cc1ccc(SC(F)F)cc1 (stereo not drawn) | 85 | i | i | i | nt | i | +
CC(=O)N1N=C(c2cccc([N+](=O)[O-])c2)OC1(C)CC(=O)Nc1ccccc1 (stereo not drawn) | i | i | i | i | i | i | nt
COc1ccc(/C=C2/C(=N)N3C(=NC2=O)Sc2cc(S(C)(=O)=O)ccc23)cc1OC | i | i | i | i | i | i | nt
O=C(CSc1nc(-c2ccc(F)cc2)nc2c1Cc1ccccc1O2)Nc1cccc(C(=O)O)c1 | 153 | i | i | 63 | i | i | +
CC1CCN(C(=O)Cn2c(=O)oc3cc(S(=O)(=O)N4CCCCC4)ccc32)CC1 | nt | nt | nt | nt | i | nt | nt
O=C1c2cccc3cc([N+](=O)[O-])cc(c23)C(=O)N1/N=C/c1ccc(O)cc1O | 55 | i | i | i | i | i | +
CCCCOc1ccc(-c2nnn(C(C)C(=O)OCC)n2)cc1 (stereo not drawn) | i | i | i | i | 90.8 | i | nt
O=C(O)c1ccc(N2C(=O)/C(=C/c3ccc(-c4ccc([N+](=O)[O-])cc4)o3)C=C2c2ccccc2)cc1 | 72 | i | i | 76 | i | i | +
O=C1SC(SCc2ccccc2Cl)=N/C1=C\c1ccc(C(=O)O)cc1 | 63 | i | i | i | i | i | i
CCOC(=O)C(C)Oc1cccc2c(=O)n(CC(=O)N3CCCc4ccccc43)ccc12 (stereo not drawn) | i | i | i | i | ? | i | nt
C=CCNC(=O)c1c(N)n(-c2cccc(S(N)(=O)=O)c2)c2nc3ccccc3nc12 | 58.3 | i | i | i | nt | 79.5 | i
CCNC(=O)C1=C(O)c2sccc2N(C)S1(=O)=O | i | i | 65.3 | 36.6 | 75.7 | i | nt
CCCCNC(=O)Oc1cc(CCl)on1 | i | i | i | i | ? | i | nt
COc1ccccc1NS(=O)(=O)c1cccc(NC(=O)c2sc3ccccc3c2Cl)c1 | 154 | i | i | i | i | i | i
COc1cccc2cc(C(=O)NC3CC4CCC3C4)oc12 (stereo not drawn) | nt | nt | nt | nt | 25.9 | nt | nt
Cc1ccc(NNc2c(C)nc3ccccc3nc2=O)cc1 | 149 | i | i | i | i | i | i
c1ccc(Nc2ccnc(Nc3ccccc3)n2)cc1 | 100.5 | i | i | i | i | i | +
CC1=NN(c2cccc(C(=O)O)c2)C(=O)/C1=C\C=C/c1ccccc1 | 58.5 | i | i | i | i | i | i
N#Cc1cc2cc3c(cc2nc1SCC(=O)N1CCOCC1)OCO3 | nt | nt | nt | nt | i | nt | nt
CC(C)N1CCc2c(sc(NC(=O)CCc3ccccc3)c2C(N)=O)C1 | i | i | 92 | i | 130 | 78 | nt
CCc1cc(=O)oc2cc(OC(=O)c3ccco3)ccc12 | nt | nt | nt | nt | i | nt | nt
Cc1ccc(N=C2NC(=O)/C(=C/C=C/c3ccco3)S2)cc1 | 97 | i | i | i | i | i | i
